# Bioassay records from PubChem BioAssay.
# Sampled rows, rich in hits. Any-hit rate of the full collection: about 3.1%.
# KCNK9 block: human KCNK9 channel inhibition. HEK293 KCNK9, FluxOR thallium flux fluorescence; hits give low values. actives 1.2% (n = 310,000). Q9NPC2. B-score at 10 µM;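 active means ratio B-score over 3 SD below the library mean, with starting fluorescence within 5 SD of its mean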;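 further: negative B-score means less thallium flux so channel inhibition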
# hERG protect: compounds protecting human hERG from proarrhythmic drug block; Q12809; CHO-hERG, FluxOR thallium flux, dofetilide IC70 present; activation (rescue from dofetilide block), less the hit threshold, % at 10 µM; actives 0.51% (n = 310,000); AID 1511;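 active means activation above the mean of controls blocked by dofetilide plus 5 SD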;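 further: thallium influx through hERG after potassium depolarization seen as dye fluorescence rise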
# Target sequence (Q12809 whole entry, looked up): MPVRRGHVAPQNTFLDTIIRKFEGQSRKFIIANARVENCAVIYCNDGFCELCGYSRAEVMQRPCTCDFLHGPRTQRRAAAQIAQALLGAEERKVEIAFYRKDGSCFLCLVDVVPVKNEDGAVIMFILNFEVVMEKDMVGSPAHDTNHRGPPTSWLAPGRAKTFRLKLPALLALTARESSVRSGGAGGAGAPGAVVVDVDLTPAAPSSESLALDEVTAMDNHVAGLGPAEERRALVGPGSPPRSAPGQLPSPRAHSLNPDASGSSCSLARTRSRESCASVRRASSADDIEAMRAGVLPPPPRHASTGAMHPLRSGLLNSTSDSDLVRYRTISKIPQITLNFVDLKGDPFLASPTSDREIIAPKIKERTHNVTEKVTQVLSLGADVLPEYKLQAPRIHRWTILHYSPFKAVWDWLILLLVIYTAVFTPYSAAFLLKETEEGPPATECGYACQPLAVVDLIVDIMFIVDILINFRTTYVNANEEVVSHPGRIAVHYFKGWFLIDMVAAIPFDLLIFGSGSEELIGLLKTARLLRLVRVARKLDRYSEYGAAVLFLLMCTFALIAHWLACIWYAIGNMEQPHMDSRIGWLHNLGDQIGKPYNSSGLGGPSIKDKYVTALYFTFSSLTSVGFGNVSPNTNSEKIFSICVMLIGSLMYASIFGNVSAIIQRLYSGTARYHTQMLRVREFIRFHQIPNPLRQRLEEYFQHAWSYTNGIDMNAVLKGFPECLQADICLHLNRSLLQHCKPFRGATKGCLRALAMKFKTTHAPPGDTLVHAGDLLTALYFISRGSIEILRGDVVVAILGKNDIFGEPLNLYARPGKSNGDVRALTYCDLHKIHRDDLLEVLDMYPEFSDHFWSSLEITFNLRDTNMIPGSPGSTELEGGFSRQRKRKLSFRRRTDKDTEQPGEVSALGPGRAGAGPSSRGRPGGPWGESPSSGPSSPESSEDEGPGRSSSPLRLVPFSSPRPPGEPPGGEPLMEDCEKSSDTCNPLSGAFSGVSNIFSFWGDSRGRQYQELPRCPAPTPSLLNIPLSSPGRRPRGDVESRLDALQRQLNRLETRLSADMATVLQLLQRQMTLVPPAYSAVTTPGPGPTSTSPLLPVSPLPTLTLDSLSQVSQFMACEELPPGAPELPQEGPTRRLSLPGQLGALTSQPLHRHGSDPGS
# KCNQ1 block: inhibitors of human KCNQ1 potassium channel; P51787; B-score at 10 µM; actives 1.3% (n = 310,000); CHO-K1 KCNQ1, FluxOR thallium flux fluorescence; hits give high values;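 active means compounds whose thallium flux B-score, printed positive for inhibition, exceeds three library SD while starting fluorescence stays within three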;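 further: channel opened by potassium depolarization with thallium stimulus after 20 min compound exposure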
# KCNK3 inh: human KCNK3 channel inhibition, primary screen. CHO-KCNK3 thallium flux, FluxOR fluorescence; hits give low values. B-score at 10 µM. actives 0.84% (n = 340,000);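 active means B-score under library mean minus 4 SD, starting fluorescence ratio at most library mean plus 5 SD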;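 further: more negative B-score means stronger inhibition of thallium flux through KCNK3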
# KCNQ1 act: human KCNQ1 channel potentiation or activation; CHO-K1 KCNQ1, thallium flux FluxOR fluorescence; hits give high values; AID 2648; B-score at 10 µM; P51787; actives 0.35% (n = 310,000);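 active means fluorescence ratio B-score, a plate-corrected score, at least three library SD, with initial intensity B-score within 5 SD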
#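 assay system = KCNQ1-transfected CHO-K1 cells | medium = assay buffer with matched DMSO | probe or stimulus = depolarizing K+/Tl+ stimulus, K2SO4 and Tl2SO4 each 12.5 mM in 5x stock | dosing = single dose | incubation = dye 90 min, compound 20 min, room temperature | detection = kinetic FluxOR fluorescence, 10 s baseline plus 110 s post-stimulus | evaluation = ratio B score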
# * = called active by the depositor; i = inactive; . = no result given.
SMILES,KCNK9 block,hERG protect,KCNQ1 block,KCNK3 inh,KCNQ1 act
O=C(COC(=O)C12CC3CC(CC(C3)C1)C2)NCCCc1ccccc1,i,-5,i,i,23*
O=[N+]([O-])c1ccc(N2CCC(=NOCc3ccc(Cl)cc3)CC2)cc1,i,-18,6*,i,i
COc1cccc(OCCNc2cc(N3CCCCC3)ccc2[N+](=O)[O-])c1,-7.9*,-13,i,i,i
O=C(Nc1cccnc1)c1ccc(N2CCOCC2)c([N+](=O)[O-])c1,i,-8,i,i,i
Cc1c(Cl)cccc1NC(=O)CN1CCC(C(O)(c2ccccc2)c2ccccc2)CC1,i,-14,11*,i,i
[O-]/[N+](=N\Nc1ccc(Cl)cc1)c1ccccc1,.,.,.,i,.
CCOc1c(CNc2nnnn2C)cccc1OC,i,-7,i,i,i
COc1ccc(/C=N/Nc2cc(C)nc(-n3nc(C)cc3C)n2)cc1,-6.7*,-17,i,i,i
CCN(CC)c1ccc(C(=O)NNC(=O)CN2C(=O)NC(C)(c3ccccc3)C2=O)cc1 (configuration not stated),.,.,.,i,.
Cc1ccc(NC(=S)Nc2cccc3ccccc23)cc1,i,-6,i,i,i
O=[N+]([O-])c1cc(Br)c(O)c(C=Nc2ccc(N3CCOCC3)cc2)c1,i,-14,11*,i,i
N#CC1(c2ccc(NC(=O)c3ccccc3F)cc2)CCCC1,i,-13,i,i,i
Cc1nc(NC(=O)c2ccccc2)sc1C1(C)CC(c2ccccc2F)=NO1 (configuration not stated),i,-9,i,i,i
CCc1ccc(-c2cc(C)no2)cc1S(=O)(=O)N1CCN(c2ccccc2)CC1,i,-11,6*,i,i
O=c1[nH]c(=O)n(CCCc2ccccc2)cc1-c1ccccc1,.,.,.,i,.
O=C(Nc1ccccc1Cl)c1cccc(NC(=O)C2CCCC2)c1,-6.9*,-12,i,i,i
O=C(N/N=C/c1ccccn1)c1cc(Br)ccc1O,i,0,i,i,10*
Cc1ccsc1CNC(=O)c1c(-c2ccccc2)noc1C,i,-7,i,i,i
Cc1cccc(C(=O)Nc2sc3c(c2C(=O)O)CCCC3)c1,i,-9,i,i,i
CCCCCCCCN1[C@@H](CC(=O)OCC)c2ccc(C(F)(F)F)cc2S1(=O)=O,i,-2,6*,i,i
CC1CCN(c2nc(Cl)nc(Nc3ccc([N+](=O)[O-])cc3)n2)CC1,i,-5,8*,i,i
Cc1ccc(C(=O)Nc2ccc3c(c2)OCO3)cc1S(=O)(=O)N1CCCC1,i,-4,i,i,i
COCC(=O)N1CCCC(C(=O)c2ccc3c4c(cccc24)CC3)C1 (configuration not stated),i,-8,i,i,i
CCCCCCCc1n[nH]c(=S)n1Cc1ccccc1,i,-8,i,i,i
COc1ccc(-c2cc3ccccc3[nH]2)cc1,i,-12,i,i,i
SMILES,KCNK9 block,hERG protect,KCNQ1 block,KCNK3 inh,KCNQ1 act
c1ccc(NC2=NCCN2CC2CCCC2)cc1,i,4.9*,i,i,i
O=C(N=Nc1c(O)[nH]c2ccc([N+](=O)[O-])cc12)c1cc(-c2ccccc2Cl)nc2ccccc12,i,15*,i,i,i
CCc1ccc(NC2=CC(=O)CC(c3ccco3)C2)cc1 (configuration not stated),-7*,-7,i,i,i
C=CCn1c(COc2ccccc2)nnc1SCc1ccc(C#N)cc1,i,-5,i,i,i
CN(C(=O)c1cccc(NC(=O)Cc2ccc(NC(=O)C3CCCN(C(=O)C4CC4)C3)cc2)c1)C1CCCC1 (configuration not stated),.,.,.,i,.
Cc1ccc(N=Cc2c(O)n(-c3cc(Cl)ccc3N3CCOCC3)c(=O)c3ccccc23)cc1C,i,-9,10*,i,i
Nc1c(Br)cc(Br)c2c1C(=O)c1c(cccc1S(=O)(=O)O)C2=O,.,.,.,i,.
CC(=O)N(C1=C(N)C(=O)c2ccccc2C1=O)C(C)C,i,6.3*,i,i,i
COc1ccc(CNCCc2ccc(Cl)cc2)cc1OCc1ccccc1,i,-41,10*,-9.5*,i
CCOC(=O)c1nc(NCc2ccccc2)c2ccccc2n1,i,-2,i,i,i
O=C(CSC(=S)N1CCCC1)N1CCN(S(=O)(=O)c2ccccc2F)CC1,i,-12,i,i,i
CSc1ncc(C(=O)Nc2ccccc2Cl)c(C)n1,i,-4,i,i,13*
CCCCN(CC)C(=O)c1cc2cc3ccc(OC)cc3nc2o1,-6.7*,-10,i,i,i
O=C(CNc1cccc(C(F)(F)F)c1)Nc1cccc(S(=O)(=O)N2CCCC2)c1,.,.,.,-9.3*,.
CC(=O)c1cccc(NC(=O)C(OC(=O)c2ccccc2NS(=O)(=O)c2cccs2)c2ccccc2)c1 (configuration not stated),-7*,-10,i,i,i
O=C(CSc1nnc(-c2cccnc2)o1)Nc1cccc(F)c1,i,-12,i,i,i
C=C1C(=O)C=C2CN(C(=O)c3ccccc3)[C@@](Cc3ccc(F)cc3)(C(=O)OC)[C@@H]12,i,-26,i,i,17*
COc1ccc(/C=C/c2ccc3c(Br)ccc(O)c3n2)cc1,i,-8,i,i,i
CC1(C(=O)CSc2nc3ccccc3[nH]2)CCC(=O)O1 (configuration not stated),i,-7,i,i,i
CCc1nc(SCC(=O)N2c3ccccc3CC2C)c2c(C)c(C)sc2n1 (configuration not stated),i,-13,6*,i,i
O=C(NCC(=O)N1CCOCC1)c1ccccc1,i,-3,i,i,i
C=C(C)Cn1cnc2cc(C)c(C)cc21,i,8.6*,i,i,i
CC(C)CN(C(=O)CN(C)CC(=O)Nc1ccc(Cl)c(C(F)(F)F)c1)c1c(N)n(CC(C)C)c(=O)[nH]c1=O,.,.,.,i,.
CN1CCN(C(=O)c2cnn3c(C(F)(F)F)cc(-c4cccs4)nc23)CC1,i,-5,i,i,i
O=C(O/N=C\c1ccc(N2CCCCC2)c([N+](=O)[O-])c1)c1ccc(Cl)cc1Cl,i,-8,i,i,i
Cc1ccccc1NC(=S)NC(=O)c1cc(-c2ccccc2)nc2ccccc12,i,3,i,i,19*
